The source of these data is ChEMBL document CHEMBL5247575 (J Med Chem, 2018).

≈ marks a conversion by molar mass, not a printed value.

A short description of test [1]: Inhibition of bacteria KPC-2 assessed as apparent inhibition constant using nitrocefin as substrate.
Test [2] is described as follows: Binding affinity to bacteria KPC-2 assessed as dissociation constant.
The subject of test [3] is Klebsiella pneumoniae. Briefly: Antibacterial activity against Klebsiella pneumoniae 901/1860 producing KPC-3 by broth microdilution method. Type of test: functional. For orientation: Dilution methods test growth across graded concentrations, often in twofold steps.
Test [4] concerns Klebsiella pneumoniae. Nature of the test: Antibacterial activity against Klebsiella pneumoniae 935/1884 producing KPC-3 by broth microdilution method. Type of test: functional.
For test [5], the system named is Klebsiella pneumoniae. Nature of the test: Antibacterial activity against Klebsiella pneumoniae 977/1916 producing KPC-3 by broth microdilution method. Type of test: functional.
Test [6] relates to Klebsiella pneumoniae. Briefly: Antibacterial activity against Klebsiella pneumoniae 1084/1957 producing KPC-3 by broth microdilution method. Type of test: functional.
The subject of test [7] is Klebsiella pneumoniae. Briefly: Antibacterial activity against Klebsiella pneumoniae 11978 producing OXA-48 by broth microdilution method. Type of test: functional.
Test [8] has as its system Klebsiella pneumoniae. Nature of the test: Antibacterial activity against Klebsiella pneumoniae CAV 1636 producing OXA-181 by broth microdilution method. Type of test: functional.
Test [9] deals with Klebsiella pneumoniae. Briefly: Antibacterial activity against Klebsiella pneumoniae jefferson 1773 producing OXA-181 by broth microdilution method. Type of test: functional.
The test system of test [10] is Pseudomonas aeruginosa. Briefly: Synergistic antibacterial activity against Pseudomonas aeruginosa 776 assessed as cefepime MIC at 8 ug/ml by broth microdilution method. Type of test: functional. The following applies: dose 8 µg/ml.
Test [11] has as its system Klebsiella pneumoniae. Briefly: Synergistic antibacterial activity against Klebsiella pneumoniae jefferson 1773 producing OXA-181 assessed as meropenem MIC at 8 ug/ml by broth microdilution method. The note with it: dose 8 µg/ml. Type of test: functional.
Test [12] concerns Acinetobacter baumannii. Briefly: Antibacterial activity against Acinetobacter baumannii NCTC 13301 producing OXA-23/51 infected in sc dosed Swiss albino mouse administered 1 hr post infection and measured upto 7 days. Type of test: functional. The following applies: NCTC 13301, 168 h, time <= 7 day; for ED50: read-out: PD50. A digest of the protocol:
(§1)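 Peritonitis model: male and female Swiss albino mice infected intraperitoneally with 3.5×10^5 to 3×10^6 CFU/mouse in 5% hog gastric mucin (lethal to untreated mice within 24 h). […] Survival followed 7 days; PD50/PD90 by probit analysis.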

Test [13] deals with Acinetobacter baumannii. Briefly: Antibacterial activity against Acinetobacter baumannii NCTC 13303 producing OXA-26/51 infected in sc dosed Swiss albino mouse administered 1 hr post infection and measured upto 7 days. Type of test: functional. The note with it: NCTC 13303, 168 h, time <= 7 day. The procedure, abridged: as §1
Test [14] has as its system Acinetobacter baumannii. Briefly: Antibacterial activity against Acinetobacter baumannii SL46 producing OXA-23/51 infected in sc dosed Swiss albino mouse administered 1 hr post infection and measured upto 7 days. Type of test: functional. The note with it: SL46, 168 h, time <= 7 day. The procedure, abridged:
as §1

Test [15] deals with Pseudomonas aeruginosa. Briefly: Antibacterial activity against Pseudomonas aeruginosa 776 by broth microdilution method. Type of test: functional.
Test [16] has as its system Pseudomonas aeruginosa. Nature of the test: Synergistic antibacterial activity against Pseudomonas aeruginosa 715 assessed as cefepime MIC at 8 ug/ml by broth microdilution method. Type of test: functional. The following applies: dose 8 µg/ml.
The subject of test [17] is Escherichia coli. Briefly: Antibacterial activity against Escherichia coli DH10B transfected with pBC SK (-) KPC-2 by broth microdilution method. Type of test: functional.
Test [18] relates to Pseudomonas aeruginosa. Nature of the test: Antibacterial activity against Pseudomonas aeruginosa 795 by broth microdilution method. Type of test: functional.
The nature of test [19]: Inhibition of bacteria OXA-48 assessed as apparent inhibition constant using nitrocefin as substrate.
Test [20] concerns Bacteria. Briefly: Inhibition of bacteria OXA-48 assessed as second order rate constant K2/K using nitrocefin as substrate.
Test [21] has as its system Bacteria. Nature of the test: Inhibition of bacteria OXA-48 assessed as Koff rate using nitrocefin as substrate incubated for 30 mins.
In test [22] the test system is Bacteria. Briefly: Inhibition of bacteria OXA-48 assessed as half life using nitrocefin as substrate.
Test [23] is described as follows: Binding affinity to bacteria OXA-48 assessed as dissociation constant.
Test [24] deals with Acinetobacter baumannii. Briefly: Synergistic antibacterial activity against Acinetobacter baumannii NCTC 13301 producing OXA-23/51 infected in sc dosed Swiss albino mouse assessed as cefepime MIC at 8 ug/ml administered 1 hr post infection and measured upto 7 days. Type of test: functional. The following applies: NCTC 13301, 168 h, dose 8 µg/ml, time <= 7 day.
Test [25] deals with Acinetobacter baumannii. Nature of the test: Synergistic antibacterial activity against Acinetobacter baumannii NCTC 13301 producing OXA-23/51 infected in sc dosed Swiss albino mouse assessed as meropenem MIC at 8 ug/ml administered 1 hr post infection and measured upto 7 days. Type of test: functional. The following applies: NCTC 13301, 168 h, dose 8 µg/ml, time <= 7 day.
The subject of test [26] is Acinetobacter baumannii. Briefly: Synergistic antibacterial activity against Acinetobacter baumannii NCTC 13301 producing OXA-23/51 infected in sc dosed Swiss albino mouse assessed as tigecycline MIC at 8 ug/ml administered 1 hr post infection and measured upto 7 days. Type of test: functional. The following applies: NCTC 13301, 168 h, dose 8 µg/ml, time <= 7 day.
For test [27], the system named is Acinetobacter baumannii. Nature of the test: Synergistic antibacterial activity against Acinetobacter baumannii NCTC 13301 producing OXA-23/51 infected in sc dosed Swiss albino mouse assessed as colistin MIC at 8 ug/ml administered 1 hr post infection and measured upto 7 days. The following applies: NCTC 13301, 168 h, dose 8 µg/ml, time <= 7 day. Type of test: functional.

The test system of test [28] is Acinetobacter baumannii. Briefly: Synergistic antibacterial activity against Acinetobacter baumannii NCTC 13303 producing OXA-26/51 infected in sc dosed Swiss albino mouse assessed as cefepime MIC at 8 ug/ml administered 1 hr post infection and measured upto 7 days. Type of test: functional. The note with it: NCTC 13303, 168 h, dose 8 µg/ml, time <= 7 day.
Test [29] has as its system Acinetobacter baumannii. Briefly: Synergistic antibacterial activity against Acinetobacter baumannii NCTC 13303 producing OXA-26/51 infected in sc dosed Swiss albino mouse assessed as tigecycline MIC at 8 ug/ml administered […] post infection and measured upto 7 days. Type of test: functional. The following applies: NCTC 13303, 168 h, dose 8 µg/ml, time <= 7 day.
In test [30] the test system is Acinetobacter baumannii. Nature of the test: Synergistic antibacterial activity against Acinetobacter baumannii SL46 producing OXA-23/51 infected in sc dosed Swiss albino mouse assessed as cefepime MIC at 8 ug/ml administered 1 hr post infection and measured upto 7 days. Type of test: functional. The following applies: SL46, 168 h, dose 8 µg/ml, time <= 7 day.
Test [31] relates to Acinetobacter baumannii. Briefly: Synergistic antibacterial activity against Acinetobacter baumannii SL46 producing OXA-23/51 infected in sc dosed Swiss albino mouse assessed as meropenem MIC at 8 ug/ml administered 2 hrs post infection and measured upto 7 days. Type of test: functional. The note with it: SL46, 168 h, dose 8 µg/ml, time <= 7 day.
Test [32] relates to Bacteria.
Test [33] relates to Bacteria. The source holds these as a separate data set.
Test [34] has as its system Acinetobacter baumannii. Briefly: Antibacterial activity against Acinetobacter baumannii SL46 producing OXA-23/51 infected in sc dosed Swiss albino mouse administered 1 hr post infection and measured upto 7 days. The following applies: SL46, 168 h.
Test [35] relates to Acinetobacter baumannii. Briefly: Antibacterial activity against Acinetobacter baumannii NCTC 13303 producing OXA-26/51 infected in sc dosed Swiss albino mouse administered 1 hr post infection and measured upto 7 days. The following applies: NCTC 13303, 168 h.
Test [36] concerns Bacteria. Nature of the test: Inhibition of bacteria KPC-2 assessed as Koff rate using nitrocefin as substrate incubated for 30 mins.
Test [37] relates to Bacteria. Nature of the test: Inhibition of bacteria PDC-3 assessed as Koff rate using nitrocefin as substrate incubated for 30 mins.
Test [38] deals with Klebsiella pneumoniae. Briefly: Antibacterial activity against Klebsiella pneumoniae 440/1360 producing KPC-2 by broth microdilution method. Type of test: functional.
Test [39] has as its system Klebsiella pneumoniae. Nature of the test: Antibacterial activity against Klebsiella pneumoniae CAV 1543 producing OXA-48 by broth microdilution method. Type of test: functional.
The test system of test [40] is Klebsiella pneumoniae. Nature of the test: Antibacterial activity against Klebsiella pneumoniae NY BS producing OXA-232 by broth microdilution method. Type of test: functional.

The term Kd denotes a measure of binding affinity in units of concentration. A word on the MIC: it is the smallest concentration in the dilution series that meets the test's criterion for growth inhibition. `O=C(NNC(=O)[C@@H]1CC[C@@H]2CN1C(=O)N2OS(=O)(=O)O)[C@@H]1CCCNC1` [ZIDEBACTAM]: the Ki in test [1] worked out at 4500 nM. Further, the Kd in test [2] stood at 43 nM. In addition, the MIC in [3], in [4], in [5], in test [6], in test [7] and in [8] was > 16 µg/mL in each case. In addition, the MIC in test [9] was > 16 µg/mL; in test [10], 16 µg/mL; in [11], ≤ 0.12 µg/mL. Further, the results for the ED90 in test [12], in test [13] and in test [14] were 52.3 mg/kg, 23.2 mg/kg and 52.3 mg/kg, respectively. The ED50 was 23.2 mg/kg in [12], < 23.2 mg/kg in [13] (read-out: PD50) and 23.2 mg/kg in test [14] (read-out: PD50).

For `O=C(NNC(=O)[C@@H]1CC[C@@H]2CN1C(=O)N2OS(=O)(=O)O)[C@@H]1CCNC1`, the Ki in test [1] came to 7800 nM. The Kd in test [2] came out at 40 nM. Moreover, the MIC in [15] stood at 8 µg/mL (≈ 21.2 µM); in test [16], 0.25 µg/mL; in test [10], 0.25 µg/mL.

Consider `O.O=C(NC1CCNCC1)[C@@H]1CC[C@@H]2CN1C(=O)N2OS(=O)(=O)O` [RELEBACTAM], for which the MIC in test [17], in test [15] and in test [18] was > 16 µg/mL each time.

As for `N#C[C@@H]1CC[C@@H]2CN1C(=O)N2OS(=O)(=O)[O-].[Na+]`, in test [19], the Ki came to 290 nM. Besides, the MIC in test [17] was > 16 µg/mL; in test [18] it was > 16 µg/mL; in [16], > 16 µg/mL; in test [11] it was 0.25 µg/mL; in test [24] it was > 256 µg/mL; in [25] it was 1 µg/mL. Moreover, the MIC in test [26] was 1 µg/mL; in test [27] it was 1 µg/mL; in [28], 64 µg/mL; in [29] it was 1 µg/mL; in test [30], > 512 µg/mL; in [31], 64 µg/mL. For the same compound, the K in test [20] was 6.4 10^5/M/s; in test [21], 9 10^-4/s. The values for the T1/2 in test [22], in test [32] and in [33] were 0.217 h, 0.383 h and 0.483 h, respectively. For the same compound, the Kd in [23] turned out to be 1.4 nM. For the same compound, the ED90 turned out to be 23.7 mg/kg in test [12], 66.2 mg/kg in test [34] and 49.4 mg/kg in test [35]. The ED50 in test [12] was 16.3 mg/kg; in test [34] (read-out: PD50) it was 24.9 mg/kg; in test [35] (read-out: PD50), 24 mg/kg.

In the case of `NC(=O)[C@@H]1CC[C@@H]2CN1C(=O)N2OS(=O)(=O)[O-].[Na+]` [AVIBACTAM SODIUM], the K in test [20] is 1.4 10^3/M/s; in test [36] it was 1.4 10^-4/s; in [37], 8 10^-4/s; in [21], 1.2 10^-5/s. Further, the figures for the T1/2 in test [22], in [32] and in [33] were 16.7 h, 23.9 h and 30.4 h, respectively. Also, the MIC in test [38], in test [7], in test [8], in test [39], in test [40] and in [9] was > 16 µg/mL in each case.
